Columns and labels:
Format in all cases: functional
NCI-H322M = assay: Antitumor activity against human NCI-H322M cells after 48 hrs by SRB assay
In short: (§1)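 Cells grown in RPMI 1640 with 5% FBS and 2 mM L-glutamine and seeded at 5000–40,000 cells/well according to doubling time. They were preincubated 24 h at 37 °C, 5% CO2, then exposed to DMSO-solubilized compound for 48 h. Adherent cells were fixed with cold TCA (10% final), suspension cells with 16% final. Stained with 0.4% SRB; absorbance at 515 nm. Percent growth calculated against time-zero and control plates.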

SK-MEL-5 = assay: Antitumor activity against human SK-MEL-5 cells after 48 hrs by SRB assay; conditions: SK-MEL-5, 48 h; in short: as §1
UACC-257 = assay: Antitumor activity against human UACC257 cells after 48 hrs by SRB assay; conditions: UACC-257, 48 h
In short: (§2)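 NCI-60 protocol. Cells were grown in RPMI 1640 with 5% FBS and 2 mM L-glutamine, plated at 5000–40,000 cells/well, and preincubated 24 h at 37 °C, 5% CO2. Time-zero plates were TCA-fixed. Compounds were in DMSO and incubated 48 h. Fixation used cold TCA (final 16% for suspension SR; final 10% for adherent lines 2-7). Plates were stained with 0.4% SRB in 1% acetic acid, solubilized in 10 mM Tris base, and read at 515 nm. Percent growth was calculated from Tz, C and Ti.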

HCT-15 = assay: Antitumor activity against human HCT15 cells after 48 hrs by SRB assay; conditions: HCT-15, 48 h; in short: as §1
MDA-MB-231 = assay: Antitumor activity against human MDA-MB-231 cells after 48 hrs by SRB assay; conditions: MDA-MB-231, 48 h; in short: as §1
Malme-3M = assay: Antitumor activity against human MALME-3M cells after 48 hrs by SRB assay; in short: as §1
MCF7 = assay: Antitumor activity against human MCF7 cells after 48 hrs by SRB assay; conditions: MCF7, 48 h; in short: as §1
MDA-MB-468 = assay: Antitumor activity against human MDA-MB-468 cells after 48 hrs by SRB assay; conditions: MDA-MB-468, 48 h; in short: as §1
MOLT-4 = assay: Antitumor activity against human MOLT4 cells after 48 hrs by SRB assay; conditions: MOLT-4, 48 h; in short: as §1
SF-295 = assay: Antitumor activity against human SF295 cells after 48 hrs by SRB assay; conditions: SF-295, 48 h; in short: as §1
NCI-H23 = assay: Antitumor activity against human NCI-H23 cells after 48 hrs by SRB assay; conditions: NCI-H23, 48 h; in short: as §1
SK-MEL-28 = assay: Antitumor activity against human SK-MEL-28 cells after 48 hrs by SRB assay; conditions: SK-MEL-28, 48 h; in short: as §1
SNB-19 = assay: Antitumor activity against human SNB19 cells after 48 hrs by SRB assay; conditions: SNB-19, 48 h; in short: as §1
A549 = assay: Antitumor activity against human A549 cells after 48 hrs by SRB assay; conditions: A549, 48 h; in short: as §1
UACC-62 = assay: Antitumor activity against human UACC62 cells after 48 hrs by SRB assay; conditions: UACC-62, 48 h; in short: as §2
UO-31 = assay: Antitumor activity against human UO31 cells after 48 hrs by SRB assay; conditions: UO-31, 48 h; in short: as §2
SNB-75 = assay: Antitumor activity against human SNB75 cells after 48 hrs by SRB assay; conditions: SNB-75, 48 h; in short: as §1
EKVX = assay: Antitumor activity against human EKVX cells after 48 hrs by SRB assay; in short: as §1
A498 = assay: Antitumor activity against human A498 cells after 48 hrs by SRB assay; conditions: A498, 48 h; in short: as §1
M14 = assay: Antitumor activity against human M14 cells after 48 hrs by SRB assay; conditions: M14, 48 h; in short: as §1
HT-29 = assay: Antitumor activity against human HT-29 cells after 48 hrs by SRB assay; conditions: HT-29, 48 h; in short: as §1
NCI-H522 = assay: Antitumor activity against human NCI-H522 cells after 48 hrs by SRB assay; conditions: NCI-H522, 48 h; in short: as §1
RXF 393 = assay: Antitumor activity against human RXF393 cells after 48 hrs by SRB assay; conditions: RXF 393, 48 h; in short: as §1
SR = assay: Antitumor activity against human SR cells after 48 hrs by SRB assay; in short: as §2
HOP-62 = assay: Antitumor activity against human HOP62 cells after 48 hrs by SRB assay; conditions: HOP-62, 48 h; in short: as §1
MDA-MB-435 = assay: Antitumor activity against human MDA-MB-435 cells after 48 hrs by SRB assay; conditions: MDA-MB-435, 48 h; in short: as §1
CCRF-CEM = assay: Antitumor activity against human CCRF-CEM cells after 48 hrs by SRB assay; in short: as §1
SF-268 = assay: Antitumor activity against human SF268 cells after 48 hrs by SRB assay; conditions: SF-268, 48 h; in short: as §1
OVCAR-8 = assay: Antitumor activity against human OVCAR8 cells after 48 hrs by SRB assay; conditions: OVCAR-8, 48 h; in short: as §1
[1] = read-out: LC50 (the source's name)

## Clc1ccc(-c2nc3sc(C4CC4)nn3c2Br)cc1
NCI-H322M
  GI50: 43.4 µM
  TGI: > 100 µM
NCI-H322M; [1]
  CC50: > 100 µM
SK-MEL-5
  GI50: 2.17 µM
  TGI: > 100 µM
SK-MEL-5; [1]
  CC50: > 100 µM
UACC-257
  GI50: 4.14 µM
  TGI: > 100 µM
UACC-257; [1]
  CC50: > 100 µM
HCT-15
  GI50: 2.02 µM
  TGI: > 100 µM
HCT-15; [1]
  CC50: > 100 µM
MDA-MB-231
  GI50: 6.59 µM
  TGI: > 100 µM
MDA-MB-231; [1]
  CC50: > 100 µM
Malme-3M
  GI50: 8.79 µM
  TGI: > 100 µM
Malme-3M; [1]
  CC50: > 100 µM
MCF7
  GI50: 8.18 µM
  TGI: > 100 µM
MCF7; [1]
  CC50: > 100 µM
MDA-MB-468
  GI50: 2.95 µM
  TGI: > 100 µM
MDA-MB-468; [1]
  CC50: > 100 µM
MOLT-4
  GI50: 2.97 µM
  TGI: > 100 µM
MOLT-4; [1]
  CC50: > 100 µM
SF-295
  GI50: 5.04 µM
  TGI: > 100 µM
SF-295; [1]
  CC50: > 100 µM
NCI-H23
  GI50: 5.1 µM
  TGI: > 100 µM
NCI-H23; [1]
  CC50: > 100 µM
SK-MEL-28
  GI50: 35.6 µM
  TGI: > 100 µM
SK-MEL-28; [1]
  CC50: > 100 µM
SNB-19
  GI50: 15.6 µM
  TGI: > 100 µM
SNB-19; [1]
  CC50: > 100 µM
A549
  GI50: 7.42 µM
  TGI: > 100 µM
A549; [1]
  CC50: > 100 µM
UACC-62
  GI50: 4.36 µM
  TGI: > 100 µM
UACC-62; [1]
  CC50: > 100 µM
UO-31
  GI50: 16.4 µM
  TGI: > 100 µM
UO-31; [1]
  CC50: > 100 µM
SNB-75
  GI50: 12.2 µM
  TGI: 51.9 µM
SNB-75; [1]
  CC50: > 100 µM
EKVX
  GI50: 5.22 µM
  TGI: > 100 µM
EKVX; [1]
  CC50: > 100 µM
A498
  GI50: 30.8 µM
  TGI: > 100 µM
A498; [1]
  CC50: > 100 µM
M14
  GI50: 7.7 µM
  TGI: > 100 µM
M14; [1]
  CC50: > 100 µM
HT-29
  GI50: 6.12 µM
  TGI: > 100 µM
HT-29; [1]
  CC50: > 100 µM
NCI-H522
  GI50: 5.31 µM
  TGI: 55.4 µM
NCI-H522; [1]
  CC50: > 100 µM
RXF 393
  GI50: 2.93 µM
  TGI: 14.8 µM
RXF 393; [1]
  CC50: > 100 µM
SR
  GI50: 2.9 µM
  TGI: > 100 µM
SR; [1]
  CC50: > 100 µM
HOP-62
  GI50: 38.1 µM
  TGI: > 100 µM
HOP-62; [1]
  CC50: > 100 µM
MDA-MB-435
  GI50: 6.08 µM
  TGI: > 100 µM
MDA-MB-435; [1]
  CC50: > 100 µM
CCRF-CEM
  GI50: 3.66 µM
  TGI: > 100 µM
CCRF-CEM; [1]
  CC50: > 100 µM
SF-268
  GI50: 19.3 µM
  TGI: > 100 µM
SF-268; [1]
  CC50: > 100 µM
OVCAR-8
  GI50: 5.76 µM
  TGI: > 100 µM
OVCAR-8; [1]
  CC50: > 100 µM

Reference: ChEMBL document CHEMBL1821594, “Synthesis and anticancer evaluation of novel 2-cyclopropylimidazo[2,1-b][1,3,4]-thiadiazole derivatives” (2011)
